For test [1], the system named is HeLa. As to the kind of experiment: Induction of [alpha-32P]-UTP-labeled Simian virus 40 late pre-mRNA 3' cleavage at 1 mM treated with 3' cleavage factors from human HeLa cell nuclear extract after 2 hrs by PAGE analysis. It counts as cell-based. Conditions: Betapolyomavirus macacae. In a few lines: (§1)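 Radiolabeled substrate (1–5 nM) derived from the SV40 late poly(A) signal was incubated with DEAE-sepharose CPSF, CstF and CFm fractions from HeLa nuclear extract. Test agent replaced 50 mM creatine phosphate. Reaction mix contained tRNA, 2 mM EDTA, 2 mM 2′-dATP, 2.5% polyvinyl alcohol and 10 mM HEPES pH 7.9, run at 30 °C for 2 h. Products were Proteinase K-digested, extracted, precipitated and resolved by 6% denaturing PAGE.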

Test [2] concerns HeLa. As to the kind of experiment: Induction of [alpha-32P]-UTP-labeled Simian virus 40 late pre-mRNA 3' cleavage at 25 to 200 uM treated with 3' cleavage factors from human HeLa cell nuclear extract after 2 hrs by PAGE analysis. It counts as cell-based. Conditions: Betapolyomavirus macacae. The method, boiled down: as §1
The test system of test [3] is HeLa. As to the kind of experiment: Induction of [alpha-32P]-UTP-labeled Simian virus 40 late pre-mRNA 3' cleavage at >= 100 uM treated with 3' cleavage factors from human HeLa cell nuclear extract after 2 hrs by PAGE analysis relative to control. Conditions: Betapolyomavirus macacae. In kind it is cell-based. The method, boiled down:
as §1

A short description of test [4]: Inhibition of ABI2 (unknown origin) at 3 uM relative to control. Further details: scale not given: the % may be the effect or the level left.
Test [5] in a line: Inhibition of ABI2 (unknown origin).
A short description of test [6]: Inhibition of ABI1 (unknown origin).
The subject of test [7] is HeLa. As to the kind of experiment: Induction of [alpha-32P]-UTP-labeled Simian virus 40 late pre-mRNA 3' cleavage treated with 3' cleavage factors from human HeLa cell nuclear extract after 2 hrs by PAGE analysis. In kind it is cell-based. The following applies: Betapolyomavirus macacae. The method, boiled down: (§2)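 Partially purified HeLa nuclear extract cleavage factors (DEAE fractions CPSF, CstF, CFm; ammonium sulfate-concentrated, dialyzed against 20 mM Na-HEPES pH 7.9 buffer) incubated with radiolabeled SV40 late poly(A) signal substrate (1–5 nM). Reaction mix: tRNA 0.1 mg/mL, 2 mM EDTA, 2 mM 2'-dATP, 2.5% polyvinyl alcohol, 10 mM HEPES pH 7.9, 25 mM ammonium sulfate, activator replacing creatine phosphate. Run 2 h at 30 °C; Proteinase K treatment, 6% denaturing gel.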

The test system of test [8] is HeLa. As to the kind of experiment: Induction of [alpha-32P]-UTP-labeled Simian virus 40 late pre-mRNA 3' cleavage at 50 mM treated with 3' cleavage factors from human HeLa cell nuclear extract after 2 hrs by PAGE analysis. It counts as cell-based. The following applies: Betapolyomavirus macacae. In a few lines:
as §2

The test system of test [9] is HeLa. As to the kind of experiment: Induction of [alpha-32P]-UTP-labeled Simian virus 40 late pre-mRNA 3' cleavage at 200 nM treated with 3' cleavage factors from human HeLa cell nuclear extract after 2 hrs by PAGE analysis in presence of protein tyrosine phosphatase. In kind it is cell-based. Conditions: Betapolyomavirus macacae.
Test [10] deals with HeLa. As to the kind of experiment: Induction of [alpha-32P]-UTP-labeled Simian virus 40 late pre-mRNA 3' cleavage at 200 nM treated with 3' cleavage factors from human HeLa cell nuclear extract after 2 hrs by PAGE analysis in presence of calf intestinal alkaline phosphatase. It counts as cell-based. The following applies: Betapolyomavirus macacae.
Test [11] deals with T1, Protein phosphatase 1D (Homo sapiens, UniProt O15297).
T1 sequence (O15297 whole entry): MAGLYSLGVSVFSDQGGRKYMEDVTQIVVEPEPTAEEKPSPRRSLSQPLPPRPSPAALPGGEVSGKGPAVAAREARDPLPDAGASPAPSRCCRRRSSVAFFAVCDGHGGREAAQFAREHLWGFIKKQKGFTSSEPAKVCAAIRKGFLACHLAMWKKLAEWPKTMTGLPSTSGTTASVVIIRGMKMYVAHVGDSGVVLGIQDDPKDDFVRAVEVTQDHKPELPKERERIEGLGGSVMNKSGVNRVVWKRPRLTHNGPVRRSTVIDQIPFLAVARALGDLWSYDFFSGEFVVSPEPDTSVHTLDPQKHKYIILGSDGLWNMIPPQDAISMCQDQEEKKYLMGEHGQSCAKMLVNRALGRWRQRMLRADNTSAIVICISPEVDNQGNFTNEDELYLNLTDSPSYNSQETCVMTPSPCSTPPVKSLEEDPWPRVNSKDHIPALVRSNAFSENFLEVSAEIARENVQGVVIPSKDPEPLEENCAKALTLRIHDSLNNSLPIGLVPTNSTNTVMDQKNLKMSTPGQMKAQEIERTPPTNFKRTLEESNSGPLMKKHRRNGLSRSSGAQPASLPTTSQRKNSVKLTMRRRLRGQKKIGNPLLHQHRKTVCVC
As to the kind of experiment: Inhibition of N-terminal His-tagged human PPM1D (1 to 420) assessed as phosphoric acid release after 30 mins.

Test [12] concerns HeLa. As to the kind of experiment: Induction of [alpha-32P]-UTP-labeled Simian virus 40 late pre-mRNA 3' cleavage at 200 nM treated with 3' cleavage factors from human HeLa cell nuclear extract after 2 hrs by PAGE analysis. The following applies: Betapolyomavirus macacae. In kind it is cell-based. In a few lines: as §1

Activity, IC50 and Ki data for 15 molecules are collected here from ChEMBL document CHEMBL3108742, “Structurally diverse low molecular weight activators of the mammalian pre-mRNA 3' cleavage reaction” (Bioorg Med Chem, 2014).

Each structure is given as a SMILES string. Activity calls are given as the source filed them. The rule behind the calls is not given here.

Consider `N=C(N)NCCC[C@H](N)C(=O)Nc1cccc2ccccc12`, for which the result in test [1] was inactive. For the molecule `CCNC(=N)NCCC[C@H](N)C(=O)Nc1cccc2ccccc12`, the result in test [1] was inactive.

Take `N=C(N)NCCC[C@@H](C(=O)Nc1ccc2ccccc2c1)N1CCOCC1`: the result in [2] was Active.

With `CC1=CC(=O)CC(C)(C)[C@@]1(O)/C=C/C(C)=C\C(=O)O` [(+)-ABSCISIC ACID], the Activity in test [3] is 10%; in [4], 15%. Besides, the IC50 (in general, the concentration that inhibits the measured activity by half) amounted to 70 nM in test [5] and 60 nM in test [6]. On to `N=C(N)NCCC[C@H](N)C(=O)Nc1ccc2ccccc2c1`, for which the outcome in test [2] was Active. Turning to `CNCCOP(=O)(O)O`, the outcome in [7] was inactive. With `C[N+](C)(C)CCCOP(=O)(O)O`, the result in [7] was inactive.

With `N[C@@H](COP(=O)(O)O)C(=O)O`, the result in [1] was inactive. As for `CN(CC(=O)O)C(=N)NP(=O)(O)O`, the result in test [8] was Active. For `CN(C)CCOP(=O)(O)O`, the result in test [7] was inactive. For the molecule `C[N+](C)(C)CCOP(=O)(O)O`, the outcome in test [1] was inactive. Consider `N=C(N)NCCC[C@H](N)C(=O)Nc1ccccc1`, for which the outcome in test [1] was inactive. With `N=C(N)NCCC[C@H](N)C(=O)Nc1cnc2ccccc2c1`, the result in [1] was inactive.

On to `CC[C@H](C)[C@@H]1NC(=O)[C@H](Cc2ccc(OP(=O)(O)O)cc2)NC(=O)[C@H](CC(=O)O)NC(=O)[C@H](CCC(=O)O)N[C@H](C(N)=O)CSCC(=O)[C@H](Cc2ccccc2)NC(=O)[C@H](COP(=O)(O)O)NC1=O`, for which the result in test [9] and in test [12] was Active. The outcome in test [10] was inactive. Moreover, in test [11], the Ki – broadly, a measure of affinity in units of concentration, obtained from inhibition or displacement – turned out to be 150 nM.

Take `CC(=O)N[C@@H](CCCC[N+](C)(C)C)C(=O)N[C@@H](COP(=O)([O-])O)C(=O)O`: the result in [1] was Active.
